Source: PubChem BioAssay (several laboratories)
Rows were chosen to be rich in hits. Some 12% of all compounds tested hit in one or more screens of this group.
WT yeast gro inh: growth inhibition of WT yeast, mitochondrial fusion screen; mitochondrial fusion phenotypic screen, WT strain; inhibition, % at 10 µM; 2.1% of 190,000 active; in the data active = inhibition above about 58%; tested in S. cerevisiae
Diaphorase act: diaphorase activation or chemical reduction counter-screen; Diaphorase/resazurin coupled assay, resorufin fluorescence, 16 min; stronger effect = higher value; 1 = vehicle wells, 0 = NADH-free wells; activation factor at 20 µM; 0.005% of 190,000 active; AID 1229;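 active = diaphorase activity raised at least twofold by the compound at 20 µM; inactive = activation factor below 2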
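Measured by – red resorufin fluorescence at 544/590 nm excitation/emission · Test system – Clostridium kluyveri diaphorase, purified enzyme · Incubation – reaction time 16 min, room temperature · Buffer or medium – 50 mM HEPES pH 7.4 with 4.542 mM MgCl2, 0.005% Tween 20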
ROMK primary: modulates human ROMK potassium channel activity | P48048 | B-score at 10 µM | Tet-inducible ROMK, thallium flux fluorescence; actives lie on both sides | 2% of 130,000 active | AID 1918;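 active = signal ratio slope over the read window, or its plate-corrected B-score, at least 3 SD from the plate mean, either direction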;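 note: B-score of the F/F0 ratio slope over 7 to 12 s after thallium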
Target sequence (P48048 whole entry, looked up): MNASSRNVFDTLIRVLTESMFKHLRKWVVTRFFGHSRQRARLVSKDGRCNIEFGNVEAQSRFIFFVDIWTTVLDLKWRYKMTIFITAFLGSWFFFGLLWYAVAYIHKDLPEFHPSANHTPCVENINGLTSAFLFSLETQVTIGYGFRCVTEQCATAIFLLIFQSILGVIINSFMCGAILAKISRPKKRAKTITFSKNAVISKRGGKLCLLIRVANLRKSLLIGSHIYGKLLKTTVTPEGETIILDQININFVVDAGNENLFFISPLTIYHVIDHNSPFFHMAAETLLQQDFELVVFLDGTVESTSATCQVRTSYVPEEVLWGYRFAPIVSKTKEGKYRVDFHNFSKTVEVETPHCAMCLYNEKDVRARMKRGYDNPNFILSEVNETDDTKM
L major viab: reduces viability of Leishmania major promastigotes; inhibition, % at 10 µM; resazurin fluorescence viability; 9% of 200,000 active; in the data active = inhibition above about 50%;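 note: promastigotes grown with compound for 44 hours at 28 °C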
Cl transport mod: KCC2 (human) Cl- transport modulation | Q9H2X9 | KCC2 cells, thallium flux FluoZin-2 fluorescence | B-score of Tl+ flux slope (higher = more flux/activation; lower = inhibition) at 10 µM | 2.2% of 190,000 active | AID 1456;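 active = thallium flux slope and its plate-corrected score both differing from the plate sample mean at a set confidence after two filtering rounds, in either direction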;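 note: slope of fluorescence scaled to starting intensity during 10 to 20 s after thallium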
Diaphorase inh: inhibits diaphorase or chemically oxidizes, flagging diaphorase assay artifacts; AID 1217; 0.69% of 190,000 active; inhibition, % at 20 µM; diaphorase resazurin-to-resorufin fluorescence, NADH, 16 min; bacterial (C. kluyveri) enzyme, not human;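 active = primary screen inhibition at 20 µM above a set limit, cut at about 50% in these data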;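 note: plate controls were DMSO with full reaction for no effect and wells lacking NADH for full effect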
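Assay system: diaphorase enzyme from Clostridium kluyveri; Input: enzyme working solution with 0.14 U/mL diaphorase; Timing: 16 min at room temperature; Technique: resorufin fluorescence, excitation 544 nm, emission 590 nm; Benchmarks: positive control minus NADH, DMSO neutral control.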
Lmaj promast 1uM: L. major promastigote growth inhibition, 1 uM repeat | shares compounds with L major viab | resazurin fluorescence, 48 h | inhibition, % at 1 µM | 13% of 1,100 active | AID 1258;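 active = inhibition above about 50% in both repeat tests, limit read from the data; inconclusive = one repeat under the set limit, the other over it; inactive = both repeats under the set limit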
KCC2 secondary: KCC2 (human) modulation, secondary assay | HEK293-KCC2, thallium flux, FluoZin2 fluorescence; stronger effect = higher value | 15% of 3,700 active | normalised thallium flux (F/F0 slope) at 10 µM | shares compounds with Cl transport mod | AID 1713;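 active = thallium flux slope above the same plate's solvent-only control mean plus 3 SD; inconclusive = the two replicate wells disagree; inactive = no significant difference from solvent-only control wells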
KCC2 bumet counter: thallium flux despite bumetanide block in KCC2 cells, secondary assay 3 | shares compounds with Cl transport mod | HEK293-KCC2 + bumetanide/ouabain, thallium flux FluoZin2; stronger effect = higher value | normalized thallium flux at 10 µM | 49% of 3,700 active;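 active = thallium entry rate above the same plate's blocked-transporter control wells by more than 3 SD; inconclusive = the two repeat wells disagree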;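 note: raw slope of fluorescence over initial fluorescence between 10 and 20 s after thallium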
KCC2 secondary2: KCC2 (human) modulation, second secondary assay. shares compounds with Cl transport mod. HEK293-KCC2, thallium flux FluoZin2 fluorescence; actives lie on both sides; F/F0 rise rate, 10–20 s post-thallium. normalized thallium flux at 10 µM. 23% of 3,700 active. AID 1715;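 active = thallium flux slope more than 3 SD above or below the plate's solvent-only control mean, mostly below; inconclusive = the two repeat wells disagreed; inactive = no significant shift from solvent-only controls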;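 note: raw slope with 0.1% DMSO as baseline and bumetanide as block control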
HEK counter1: counter-screen for KCC2 modulators: effect in parental HEK293 cells. 46% of 3,700 active. thallium flux FluoZin2, ouabain; baseline-ratio fluorescence slope, 10–20 s after thallium. shares compounds with Cl transport mod. thallium flux rate (normalised fluorescence) at 10 µM. AID 1716;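 active = thallium flux rate significantly above the same plate's solvent-only control wells, beyond their mean plus 3 SD; inconclusive = the two replicate wells gave conflicting results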
KCC2 retest ouab: KCC2 (human) modulation, ouabain retest; AID 1717; 48% of 3,700 active; HEK293-KCC2, thallium flux FluoZin2 fluorescence; bidirectional: low = inhibitor, high = activator; shares compounds with Cl transport mod; raw Tl+ flux slope (below DMSO = inhibition, above = activation) at 10 µM;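 active = thallium flux slope beyond 3 SD from same-plate DMSO control mean in most replicates, usually higher, sometimes lower; inconclusive = repeat tests gave conflicting results; inactive = no significant difference from controls in most replicates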;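 note: slope of initial-normalized fluorescence between seconds 10 and 20 after thallium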
HEK293 Tl flux2: counter-screen for KCC2 modulators: effect in parental HEK293 cells; shares compounds with Cl transport mod; thallium flux FluoZin-2 fluorescence slope; thallium flux slope at 10 µM; 33% of 3,700 active; AID 1718;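 active = thallium flux slope above the same plate's solvent-control mean plus 3 SD in both duplicate wells; inconclusive = duplicate wells that disagreed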;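 note: run without ouabain in cells lacking the KCC2 cotransporter; slope of fluorescence scaled to its starting value between 10 and 20 s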
* marks the source's active call; other numbers are inactive results.

What do the screens show for `O=C(COc1ccc(Cl)cc1)N1CCN(Cc2ccccc2)CC1`?
WT yeast gro inh: -15; Diaphorase act: 0.9; ROMK primary: -0.25; L major viab: 39; Diaphorase inh: 13; KCC2 secondary: inconclusive; KCC2 bumet counter: 0.0055; KCC2 secondary2: 0.029; HEK counter1: 0.007; KCC2 retest ouab: 0.025*; HEK293 Tl flux2: 0.01

Results for CN(C)c1ccc(NC(=O)CN2C(=O)CN=C(c3ccccc3)c3cc(Cl)ccc32)cc1 ?
WT yeast gro inh: 17; Diaphorase act: 0.9; L major viab: 34; Cl transport mod: -1.4; Diaphorase inh: 12

How did CN(C)C(Cc1ccccc1)C(=O)c1cccs1 (stereo unspecified) do in these assays?
WT yeast gro inh: 11; Diaphorase act: 0.9; ROMK primary: 1; L major viab: 10; Cl transport mod: -0.63; Diaphorase inh: 8

Results for CCOC(=O)c1c(C)[nH]c(C(=O)C(Cc2ccccc2)N(C)C)c1C (stereo unspecified) ?
WT yeast gro inh: 10; Diaphorase act: 0.9; ROMK primary: -1.6; L major viab: 99*; Cl transport mod: -0.58; Diaphorase inh: 12; Lmaj promast 1uM: -8

What do the screens show for `COc1cc(/C=C/C(=O)c2c(O)n(CCc3ccccc3)c(=O)[nH]c2=O)ccc1O`?
WT yeast gro inh: 6; Diaphorase act: 1; L major viab: 89*; Cl transport mod: -6.4*; Diaphorase inh: 3; KCC2 secondary: inconclusive; KCC2 bumet counter: -0.0096*; KCC2 secondary2: 0.034; HEK counter1: 0.0013*; KCC2 retest ouab: 0.004*; HEK293 Tl flux2: inconclusive

Results for O=C(c1cc2c(s1)-c1ccccc1OC2)N1CCC2(CC1)OCCO2 ?
WT yeast gro inh: 4; Diaphorase act: 0.9; ROMK primary: 0.72; L major viab: -4; Cl transport mod: -4.1*; Diaphorase inh: 15; KCC2 secondary: 0.0072; KCC2 bumet counter: 0.0052; KCC2 secondary2: 0.026*; HEK counter1: 0.0078; KCC2 retest ouab: inconclusive; HEK293 Tl flux2: 0.012

Results for COc1ccc(CN2CCN(Cc3ccccc3)CC2)c(OC)c1 ?
WT yeast gro inh: 1; Diaphorase act: 1; ROMK primary: -0.58; L major viab: -4; Cl transport mod: 5.4*; Diaphorase inh: -1; KCC2 secondary: 0.008; KCC2 bumet counter: 0.0059; KCC2 secondary2: 0.03; HEK counter1: 0.0062; KCC2 retest ouab: 0.02; HEK293 Tl flux2: 0.0088

Results for COP(=O)(OC)C1(Nc2ccc(C)cc2)CCCCC1 ?
WT yeast gro inh: 17; Diaphorase act: 1; ROMK primary: 1.1; L major viab: -1; Cl transport mod: 1.2; Diaphorase inh: -2

How did O=c1[nH]c(=S)[nH]c(O)c1N=Nc1ccc(SC(F)F)cc1 do in these assays?
Cl transport mod: 42*; KCC2 secondary: 0.008; KCC2 bumet counter: 0.072*; KCC2 secondary2: inconclusive; HEK counter1: 0.041*; KCC2 retest ouab: 0.087*; HEK293 Tl flux2: 0.012*

Results for O=C(C1CCN(c2nc3ccc(Br)cc3s2)CC1)N1CCC2(CC1)OCCO2 ?
WT yeast gro inh: -8; Diaphorase act: 0.9; L major viab: 0; Cl transport mod: -5.1*; Diaphorase inh: 12; KCC2 secondary: 0.0076; KCC2 bumet counter: 0.0054; KCC2 secondary2: 0.027*; HEK counter1: 0.0071; KCC2 retest ouab: 0.019*; HEK293 Tl flux2: 0.01

What do the screens show for `O=C1NC(=O)N(c2ccccc2)C(=O)/C1=C/c1coc2ccc(O)cc2c1=O`?
Cl transport mod: -4.8*; KCC2 secondary: 0.007; KCC2 bumet counter: 0.0042; KCC2 secondary2: 0.028; HEK counter1: 0.0058*; KCC2 retest ouab: 0.014*; HEK293 Tl flux2: 0.0088

Results for CCC1(C)OC(c2ccccc2)=C/C(=C/C=C2C(=O)NC(=O)NC2=O)O1 (stereo unspecified) ?
WT yeast gro inh: -5; Diaphorase act: 1; ROMK primary: -1.8; L major viab: -8; Cl transport mod: 0.23; Diaphorase inh: -2

What do the screens show for `O=C1NC(=O)C(=Cc2ccc(Oc3ccc([N+](=O)[O-])cc3)cc2)C(=O)N1`?
WT yeast gro inh: -30; Diaphorase act: 0.8; ROMK primary: -0.016; L major viab: 10; Cl transport mod: -0.28; Diaphorase inh: 16

What do the screens show for `CC1=CC2/C=C(\C)CCC(O)C(O)/C=C/C(=O)C23C(=O)NC(CC(C)C)C3C1C` (stereo unspecified)?
WT yeast gro inh: -21; Diaphorase act: 0.8; L major viab: 97*; Cl transport mod: -1.8; Diaphorase inh: 20; Lmaj promast 1uM: 48

Results for COc1ccc(CN2CCN(C(=O)Cc3ccccc3)CC2)c(OC)c1 ?
WT yeast gro inh: -4; Diaphorase act: 1; ROMK primary: -0.72; L major viab: 6; Cl transport mod: 0.01; Diaphorase inh: 0

What do the screens show for `CCCCn1c(NS(=O)(=O)c2ccc(C)cc2)c(C(=O)OCC)c2nc3ccccc3nc21`?
WT yeast gro inh: 40; Diaphorase act: 0.7; ROMK primary: -1.2; L major viab: -4; Cl transport mod: 0.1; Diaphorase inh: 32

What do the screens show for `CC(C)CCP(=O)(O)c1ccccc1`?
WT yeast gro inh: -46; Diaphorase act: 1; ROMK primary: 1.7; L major viab: -6; Cl transport mod: 8.3*; Diaphorase inh: 3; KCC2 secondary: 0.012; KCC2 bumet counter: 0.0065; KCC2 secondary2: 0.035; HEK counter1: 0.008; KCC2 retest ouab: 0.023; HEK293 Tl flux2: 0.011

How did CCCCc1ccc2[nH]cc(CCN)c2c1 do in these assays?
WT yeast gro inh: -23; Diaphorase act: 1.1; L major viab: 100*; Cl transport mod: 0.57; Diaphorase inh: -8; Lmaj promast 1uM: 1
